From ChEMBL document CHEMBL5154701, “Thieno[2,3-d]pyrimidine-2,4(1H,3H)-dione Derivative Inhibits d-Dopachrome Tautomerase Activity and Suppresses the Proliferation of Non-Small Cell Lung Cancer Cells” (J Med Chem, 2022)
Values after ≈ are worked out from the molar mass of the structure shown. Active and inactive are the calls of the source. The rule behind the calls is not given here.

Columns and labels:
[1] = Inhibition of human recombinant MIF2 tautomerase activity expressed in bacterial expression system assessed as PP conversion incubated for 10 mins by tautomerase assay
Homo sapiens [2] = organism: Homo sapiens; test: Substrate activity at MIF2 tautomerase (unknown origin) assessed as rate constant Kcat
Summary of the method: (§1)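 Keto-enol tautomerization kinetics with phenylpyruvate, 4-chloro-, 4-hydroxy- and 4-methoxyphenylpyruvate as substrates. Initial conversion velocities taken from the linear first 3 min of UV absorbance increase. Kcat, Km and Kcat/Km derived from these rates.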

Homo sapiens [3] = organism: Homo sapiens; test: Substrate activity at MIF2 tautomerase (unknown origin) assessed as rate constant Km; summary of the method: as §1
Homo sapiens [4] = organism: Homo sapiens; test: Substrate activity at MIF2 tautomerase (unknown origin) assessed as ratio of Kcat to Km; summary of the method: as §1
A549 [5] = test: Inhibition of MIF2 related signalling pathway assessed as inhibition of MIF2 induced ERK phosphorylation in human A549 cells in presence of recombinant MIF2 incubated for 15 min by Western blot analysis; type: cell-based; conditions: dose 0.1-10 µM, DDE = dose-dependent effect
Summary of the method: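 A549 (3 × 10^5/well) grown overnight in RPMI with 0.5% FBS. Stimulated 15 min with recombinant MIF2 (100 ng/mL, serum-free), alone or preincubated with compound. Lysed in RIPA with phosphatase/protease inhibitors, and 20 μg protein blotted for pERK, ERK and GAPDH. pERK:ERK densitometry normalized to control; n = 2.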

A549 [6] = test: Induction of cell cycle arrest in human A549 cells assessed as accumulation of cells in G0/G1 phase for 2 days by flow cytometry analysis; type: functional, cell-based; conditions: dose 5-10 µM, time 2.0 day, DDE = dose-dependent effect
Summary of the method: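 A549 seeded at 1 × 10^5 per well and treated next day with compound or vehicle for 48 h. Cells trypsinized, then stained with 20 μg/mL propidium iodide plus 0.1% Triton X-100 for 15 min at room temperature. 30 000 cells acquired by flow cytometry and G0/G1, S and G2/M fractions gated. n = 3, mean ± SD.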

[7] = Solubility of the compound; type: physicochemical
Homo sapiens [8] = organism: Homo sapiens; test: Stabilization of human recombinant MIF2 expressed in bacterial expression system assessed as apparent melting temperature by fluorescence based thermal shift assay; conditions: DDE = dose-dependent effect
Summary of the method: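 Recombinant MIF2 expressed from pET20b(+) in E. coli BL21(DE3) and purified by Q sepharose, phenyl sepharose and size exclusion (trimer), in 20 mM sodium phosphate pH 8.0. Fluorescence-based thermal shift read-out: apparent melting temperature with compound versus DMSO control, with ΔTm as the difference.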

A549 [9] = test: Antiproliferative against human A549 cells assessed as inhibition of cell viability measured after 72 hrs by fluorescence based assay; type: functional
Summary of the method: (§2)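 Cells in RPMI-1640 with 10% FBS, 37 °C, 5% CO2, seeded at 1000 cells/well and cultured overnight. Treated with compound (0.25–10 μM) for 72 h. Relative cell number from DNA content by CyQUANT Direct, with 60 min detection reagent and fluorescence read at 485/535 nm. Normalized to DMSO control. Mean ± SD of three experiments.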

NCI-H1650 [10] = test: Antiproliferative against human NCI-H1650 cells assessed as inhibition of cell viability measured after 72 hrs by fluorescence based assay; type: functional; summary of the method: as §2
NCI-H1299 [11] = test: Antiproliferative against human NCI-H1299 cells assessed as inhibition of cell viability measured after 72 hrs by fluorescence based assay; type: functional; summary of the method: as §2
HCC827 [12] = test: Antiproliferative against human HCC827 cells assessed as inhibition of cell viability measured after 72 hrs by fluorescence based assay; type: functional; summary of the method: as §2
A549 [13] = test: Antiproliferative against human A549 cells assessed as inhibition of cell viability at 1 uM measured after 72 hrs by fluorescence based assay; type: functional; summary of the method: as §2
A549 [14] = test: Inhibition of colony formation in human A549 cells assessed as colony number measured after 5 days by crystal violet staining method; type: functional, cell-based; conditions: dose 1-10 µM, time 5.0 day, DDE = dose-dependent effect
Summary of the method: (§3)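 Seeded at 1000 cells/well in RPMI-1640 with 10% FBS and incubated overnight. Exposed to compound or DMSO for 5 days. Fixed in 4% paraformaldehyde for 20 min, then stained with 0.5% crystal violet for 20 min. Colonies imaged, dissolved in acetic acid, and absorbance read at 590 nm. Values relative to DMSO wells. Three experiments, mean ± SD.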

NCI-H1650 [15] = test: Inhibition of colony formation in human NCI-H1650 cells assessed as colony number measured after 5 days by crystal violet staining method; type: functional, cell-based; conditions: dose 1-10 µM, time 5.0 day, DDE = dose-dependent effect; summary of the method: as §3
NCI-H1299 [16] = test: Inhibition of colony formation in human NCI-H1299 cells assessed as colony number measured after 5 days by crystal violet staining method; type: functional, cell-based; conditions: dose 1-10 µM, time 5.0 day, DDE = dose-dependent effect; summary of the method: as §3
HCC827 [17] = test: Inhibition of colony formation in human HCC827 cells assessed as colony number measured after 5 days by crystal violet staining method; type: functional, cell-based; conditions: dose 1-10 µM, time 5.0 day, DDE = dose-dependent effect; summary of the method: as §3
A549 [18] = test: Inhibition of colony formation in human A549 cells assessed as colony size measured after 5 days by crystal violet staining method; type: functional, cell-based; conditions: dose 1-10 µM, time 5.0 day, DDE = dose-dependent effect; summary of the method: as §3
NCI-H1650 [19] = test: Inhibition of colony formation in human NCI-H1650 cells assessed as colony size measured after 5 days by crystal violet staining method; type: functional, cell-based; conditions: dose 1-10 µM, time 5.0 day, DDE = dose-dependent effect; summary of the method: as §3
NCI-H1299 [20] = test: Inhibition of colony formation in human NCI-H1299 cells assessed as colony size measured after 5 days by crystal violet staining method; type: functional, cell-based; conditions: dose 1-10 µM, time 5.0 day, DDE = dose-dependent effect; summary of the method: as §3
HCC827 [21] = test: Inhibition of colony formation in human HCC827 cells assessed as colony size measured after 5 days by crystal violet staining method; type: functional, cell-based; conditions: dose 1-10 µM, time 5.0 day, DDE = dose-dependent effect; summary of the method: as §3
A549 [22] = test: Inhibition of colony formation in human A549 cells at 10 uM measured after 5 days by crystal violet staining method; type: functional; conditions: A549, 120 h, time 5 day; summary of the method: as §3
NCI-H1650 [23] = test: Inhibition of colony formation in human NCI-H1650 cells at 10 uM measured after 5 days by crystal violet staining method; type: functional; conditions: NCI-H1650, 120 h, time 5 day; summary of the method: as §3
NCI-H1299 [24] = test: Inhibition of colony formation in human NCI-H1299 cells at 10 uM measured after 5 days by crystal violet staining method; type: functional; conditions: NCI-H1299, 120 h, time 5 day; summary of the method: as §3
HCC827 [25] = test: Inhibition of colony formation in human HCC827 cells at 10 uM measured after 5 days by crystal violet staining method; type: functional; conditions: HCC827, 120 h, time 5 day; summary of the method: as §3
[26] = Inhibition of MIF2 (unknown origin); parameters: species or system Homo sapiens
[27] = Inhibition of human MIF2 tautomerase activity expressed in Escherichia coli by anion-exchange chromatography

Molecule: Nc1sc(-c2ccccc2)cc1C(=O)NCC1CCOC1 (centres undefined)
- IC50 [1]: 168 µM

Molecule: CCCCCCCCNC(=O)c1cc(-c2ccccc2)sc1N
- IC50 [1]: 13 µM

Molecule: Nc1sc(-c2ccc(Cl)cc2)cc1C(=O)NCCc1ccc(Cl)cc1
- IC50 [1]: 36 µM

Molecule: C=CCn1c(=O)[nH]c2sc(-c3ccc(Cl)cc3)cc2c1=O
- IC50 [1]: 15 µM

Molecule: 4-methoxyphenylpyruvate
- kcat (Homo sapiens [2]): 28 s⁻¹
- Km (Homo sapiens [3]): 6.7 mM
- kcat/Km (Homo sapiens [4]): 0.43 10^4/M/s

Molecule: Cc1c(-c2ccc3c(c2)OCO3)sc2[nH]c(=O)n(Cc3ccccc3)c(=O)c12
- IC50 [1]: 4.6 µM

Molecule: phenylpyruvate
- kcat (Homo sapiens [2]): 132 s⁻¹
- Km (Homo sapiens [3]): 2.4 mM
- kcat/Km (Homo sapiens [4]): 5.5 10^4/M/s

Molecule: Cc1c(-c2ccc(Cl)cc2)sc2[nH]c(=O)n(Cc3ccc(C(F)(F)F)cc3)c(=O)c12
- IC50 [1]: 4.8 µM

Molecule: O=c1[nH]c2scc(-c3ccccc3)c2c(=O)n1Cc1ccccc1
- IC50 [1]: 36 µM

Molecule: Cc1c(-c2ccc(Cl)cc2)sc2nc(CCl)[nH]c(=O)c12
- IC50 [1]: 17 µM

Molecule: Cc1c(-c2cccc(C(F)(F)F)c2)sc(N)c1C(=O)NCc1cccc2ccccc12
- IC50 [1]: 2.6 µM

Molecule: Cc1c(-c2ccc(Cl)cc2)sc2nc(Cc3ccccc3)[nH]c(=O)c12
- IC50 [1]: 15 µM

Molecule: Cc1c(-c2ccc(Cl)c(Cl)c2)sc2[nH]c(=O)n(Cc3ccccc3)c(=O)c12
- IC50 [1]: 1.9 µM

Molecule: Cc1c(-c2cccc(C(F)(F)F)c2)sc2[nH]c(=O)n(Cc3ccccc3)c(=O)c12
- IC50 [1]: 1.7 µM

Molecule: 4-chlorophenylpyruvate
- kcat (Homo sapiens [2]): 68 s⁻¹
- Km (Homo sapiens [3]): 2.17 mM
- kcat/Km (Homo sapiens [4]): 3.2 10^4/M/s

Molecule: CCCCNC(=O)c1cc(-c2ccc(Cl)cc2)sc1N
- IC50 [1]: 15 µM

Molecule: Cc1c(-c2cccc(C(F)(F)F)c2)sc2[nH]c(=O)n([C@H](C)c3cccc4ccccc34)c(=O)c12
- inhibition (A549 [5]): Dde
- Activity (A549 [6]): Dde
- IC50 [1]: 1 µM
- solubility [7]: 0.016 mg/mL (≈ 33.3 µM)
- deltaTm (Homo sapiens [8]): Dde
- IC50 (A549 [9]; A549, 72 h): 3 µM
- Activity (A549 [9]; DDE = dose-dependent effect): Dde
- Activity (NCI-H1650 [10]; DDE = dose-dependent effect): Dde
- IC50 (NCI-H1650 [10]; NCI-H1650, 72 h): 5.3 µM
- Activity (NCI-H1299 [11]; DDE = dose-dependent effect): Dde
- IC50 (NCI-H1299 [11]; NCI-H1299, 72 h): 7.6 µM
- Activity (HCC827 [12]; DDE = dose-dependent effect): Dde
- IC50 (HCC827 [12]; HCC827, 72 h): 5.2 µM
- Activity (A549 [13]): Active
- inhibition (A549 [14]): Dde
- inhibition (NCI-H1650 [15]): Dde
- inhibition (NCI-H1299 [16]): Dde
- inhibition (HCC827 [17]): Dde
- inhibition (A549 [18]): Dde
- inhibition (NCI-H1650 [19]): Dde
- inhibition (NCI-H1299 [20]): Dde
- inhibition (HCC827 [21]): Dde
- inhibition at 10 µM (A549 [22]): 90%
- inhibition at 10 µM (NCI-H1650 [23]): 90%
- inhibition at 10 µM (NCI-H1299 [24]): 90%
- inhibition at 10 µM (HCC827 [25]): 90%

Molecule: Cc1c(-c2cccc(C(F)(F)F)c2)sc2[nH]c(=O)n(Cc3cccc4ccccc34)c(=O)c12
- IC50 [1]: 0.81 µM

Molecule: CCOCCNC(=O)c1cc(-c2ccc(Cl)cc2)sc1N
- IC50 [1]: > 100 µM

Molecule: Cc1c(-c2cccc(C(F)(F)F)c2)sc2[nH]c(=O)n([C@@H](C)c3cccc4ccccc34)c(=O)c12
- IC50 [1]: 2.5 µM
- solubility [7]: 0.015 mg/mL (≈ 31.2 µM)

Molecule: Cc1c(-c2cccc(C(F)(F)F)c2)sc(N)c1C(=O)N[C@H](C)c1cccc2ccccc12
- IC50 [1]: 4.2 µM

Molecule: Cc1c(-c2ccccc2)sc2[nH]c(=O)n(-c3ccccc3)c(=O)c12
- IC50 [1]: > 100 µM

Molecule: Cc1c(-c2ccc(Cl)cc2Cl)sc2[nH]c(=O)n(Cc3ccccc3)c(=O)c12
- IC50 [1]: 3.5 µM

Molecule: Ic1cc(-c2ccccc2)ncn1
- IC50 [26]: > 100 µM

Molecule: COc1cccc(Cc2nc3sc(-c4ccc(Cl)cc4)c(C)c3c(=O)[nH]2)c1
- IC50 [1]: 4.3 µM

Molecule: 4-hydroxylphenylpyruvate
- kcat (Homo sapiens [2]): 13 s⁻¹
- Km (Homo sapiens [3]): 3.62 mM
- kcat/Km (Homo sapiens [4]): 0.37 10^4/M/s

Molecule: CCCCNC(=O)c1c(N)sc(-c2ccc(Cl)cc2)c1CCCC
- IC50 [1]: 15 µM

Molecule: CCCCNC(=O)c1cc(-c2ccccc2)sc1NC(C)=O
- IC50 [1]: 41 µM

Molecule: Cc1c(-c2ccc(Cl)cc2)sc2[nH]c(=O)n(Cc3ccccc3)c(=O)c12
- IC50 [1]: 5.1 µM

Molecule: Cc1c(-c2cccc(C(F)(F)F)c2)sc(N)c1C(=O)N[C@@H](C)c1cccc2ccccc12
- IC50 [1]: 7.9 µM

Molecule: Cc1c(-c2ccc(F)cc2)sc2nc(Cc3ccccc3)[nH]c(=O)c12
- IC50 [1]: 17 µM

Molecule: CCCCn1c(=O)[nH]c2sc(-c3ccccc3)cc2c1=O
- IC50 [1]: 16 µM

Molecule: Nc1sc(-c2ccc(Cl)cc2)cc1C(=O)NCCc1ccccc1
- IC50 [1]: 84 µM

Molecule: CCCCNC(=O)c1cc(-c2ccc(Br)cc2)sc1N
- IC50 [1]: 7.2 µM

Molecule: O=c1[nH]c2scc(-c3ccc(Cl)cc3)c2c(=O)n1Cc1ccccc1
- IC50 [1]: 27 µM

Molecule: CCCCNC(=O)c1cc(-c2ccccc2)sc1NC(=O)CCC
- IC50 [1]: 39 µM

Molecule: Cc1c(-c2ccc(Cl)cc2)sc2[nH]c(=O)n(-c3ccccc3)c(=O)c12
- IC50 [1]: 19 µM

Molecule: O=C(O)c1cccc(-c2cc(C(=O)O)ncc2C(=O)O)c1
- IC50 [27]: 27 µM
- IC50 [1]: 47 µM

Molecule: Cc1c(-c2ccccc2)sc2[nH]c(=O)n(Cc3ccccc3)c(=O)c12
- IC50 [1]: 7.6 µM
